# Data taken from ChEMBL document CHEMBL2086315, “Flabelliferins A and B, sesterterpenoids from the South Pacific sponge Carteriospongia flabellifera” (J Nat Prod, 2012).
# Active and inactive are the calls of the source. No cut-off for these calls is given here.
# Assays:
# COLO 205 [1] = assay: Growth inhibition of human COLO205 cells after 2 days by XTT assay; format: functional, cell-based; conditions: COLO 205, 48 h
# How it was run: (§1)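 Test samples were supplied as DMSO solutions and applied to human colon tumour KM12 and COLO205 cells in a two-day in vitro XTT-based antiproliferative assay. Activity was expressed as IC50 (μM).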
# [2] = biological target: Endothelial PAS domain-containing protein 1 (Homo sapiens) (UniProt Q99814); assay: Inhibition of HIF-2alpha expressed in 786O cells assessed as inhibition of VEGF expression by luciferase reporter gene assay; format: cell-based
# KM12 [3] = assay: Growth inhibition of human KM12 cells after 2 days by XTT assay; format: functional, cell-based; conditions: KM12, 48 h; how it was run: as §1
# KM12 [4] = assay: Cytotoxicity against human KM12 cells after 2 days by XTT assay; format: functional, cell-based; conditions: KM12, 48 h; how it was run: as §1
# COLO 205 [5] = assay: Cytotoxicity against human COLO205 cells after 2 days by XTT assay; format: functional, cell-based; conditions: COLO 205, 48 h; how it was run: as §1
# Endothelial PAS domain-containing protein 1 (Homo sapiens), sequence (Q99814 whole entry, the tested form may be a part): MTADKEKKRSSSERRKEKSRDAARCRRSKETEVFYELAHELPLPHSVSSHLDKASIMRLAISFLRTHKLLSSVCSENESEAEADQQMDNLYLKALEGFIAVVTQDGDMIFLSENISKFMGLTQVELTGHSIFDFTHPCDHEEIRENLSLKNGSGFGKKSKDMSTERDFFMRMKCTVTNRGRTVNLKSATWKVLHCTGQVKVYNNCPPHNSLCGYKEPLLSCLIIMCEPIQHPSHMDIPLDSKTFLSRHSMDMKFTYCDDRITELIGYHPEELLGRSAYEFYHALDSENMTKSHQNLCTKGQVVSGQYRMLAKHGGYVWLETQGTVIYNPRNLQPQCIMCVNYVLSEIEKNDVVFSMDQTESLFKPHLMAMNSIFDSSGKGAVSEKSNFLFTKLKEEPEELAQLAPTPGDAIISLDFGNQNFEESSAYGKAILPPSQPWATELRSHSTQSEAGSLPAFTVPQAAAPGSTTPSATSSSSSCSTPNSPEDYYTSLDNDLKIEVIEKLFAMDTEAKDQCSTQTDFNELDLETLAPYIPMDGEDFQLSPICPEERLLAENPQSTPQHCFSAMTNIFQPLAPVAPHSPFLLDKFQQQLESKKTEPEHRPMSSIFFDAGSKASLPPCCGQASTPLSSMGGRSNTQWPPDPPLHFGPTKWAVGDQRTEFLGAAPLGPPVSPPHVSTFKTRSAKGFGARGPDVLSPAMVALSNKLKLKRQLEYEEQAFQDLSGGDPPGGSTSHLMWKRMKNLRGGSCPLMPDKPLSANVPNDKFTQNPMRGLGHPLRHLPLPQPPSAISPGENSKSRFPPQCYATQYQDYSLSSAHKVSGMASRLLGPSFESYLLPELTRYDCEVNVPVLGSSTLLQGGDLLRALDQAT
SMILES,IC50 (COLO 205 [1]),inhibition [2],IC50 (KM12 [3]),IC50 (KM12 [4]),IC50 (COLO 205 [5])
C=C1[C@@H](OC(C)=O)C[C@H]2[C@@](C)(CC[C@H]3C(C)(C)CCC[C@]23C)[C@@H]1C[C@H](O)[C@H](CCOC(C)=O)C(C)=O [FLABELLIFERIN A],20 µM,inactive,15 µM,15 µM,20 µM
CC(=O)O[C@H]1C[C@H]2[C@@](C)(CC[C@H]3C(C)(C)CCC[C@]23C)[C@@H]2C[C@H](O)C(C(C)=O)=C[C@@]12C [FLABELLIFERIN B],20 µM,inactive,18 µM,18 µM,20 µM
